A selection: hits, their analogues and other compounds. The true share with any hit is near 3.3%.
Measles CPE – protection of cells from measles virus; Measles virus-infected cells, CPE protection, absorbance; protection (pct of control), % at 4 µM; 1.5% of 140,000 active; AID 841; in the data active = protection mostly above about 24%, no sharp cut-off; inactive = mostly below about 26%
NFkB transloc inh – blocks IL-1B driven NFkB nuclear translocation in HUVEC cells | HUVEC IL-1B NFkB p65 nuclear translocation imaging | inhibition, % at 2 µM | 0.43% of 94,000 active | AID 796;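 active = inhibition above about 30% together with a positive call from visual inspection of the well image, limit read from the data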;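 also: nuclear over cytoplasmic p65 intensity ratio measured by imaging; 0% = IL-1B stimulated DMSO wells and 100% = unstimulated DMSO wells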
HIV Rev-RRE inh – disrupts HIV-1 Rev binding to RRE RNA; P05866; Rev peptide-RRE RNA binding, FRET; inhibition, % at 8 µM; 0.79% of 97,000 active; AID 704;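 active = inhibition above the screen-wide mean plus 3 SD, cut at about 35% in these data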;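 also: 0% = median DMSO wells and 100% = median Neomycin B control wells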
Target sequence (P05866 whole entry, looked up): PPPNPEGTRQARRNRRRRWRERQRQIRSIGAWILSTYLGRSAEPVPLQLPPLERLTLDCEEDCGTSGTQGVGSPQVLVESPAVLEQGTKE
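Assay system: Rev peptide and RRE RNA, both fluorescently labelled; times: 5 min preincubation and 15 min binding, 25 °C; detection: FRET, ex 480 nm, em 540 and 671 nm; read-out basis: % inhibition from 671/540 nm acceptor-to-donor ratio, scaled between controls; benchmarks: DMSO low control, neomycin B high control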
FAK inh – inhibitors of human focal adhesion kinase; AID 727; 0.84% of 97,000 active; biochemical FAK kinase activity assay; inhibition, %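 (tested at 7 µM)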; Q05397;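 also: 0% = DMSO and 100% = reference compound high control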
HUVEC tox IL1B – toxic to HUVEC cells under IL-1B stimulation; 0.41% of 94,000 active; AID 845; HUVEC cell count loss, Hoechst imaging, IL-1B stimulated; cell count reduction, % at 2 µM;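 active = cell count reduction more than 3 SD above the screen-wide mean, cut at about 70% in these data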;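 also: normalized per plate to untreated control cells as the no-loss baseline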
NFkB transloc pot – enhances IL-1B driven NFkB nuclear translocation | HUVEC IL-1B NFkB p65 nuclear translocation imaging | activation, % at 2 µM | 0.3% of 94,000 active;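 active = activation above 40%, about the mean plus 3 SD, also judged a hit on visual image review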;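 also: percent activation is computed from the nuclear over cytoplasmic p65 intensity ratio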
FAK inh conf – FAK (human) inhibition confirmed; shares compounds with FAK inh; FAK kinase biochemical inhibition assay; inhibition, % at 7 µM; 28% of 750 active; AID 794
* marks the source's active call; other numbers are inactive results; . = no result given. Rule as the data show it, unless noted: active = inhibition above about 19%; inactive = the rest.

SMILES	Measles CPE	NFkB transloc inh	HIV Rev-RRE inh	FAK inh	HUVEC tox IL1B	NFkB transloc pot	FAK inh conf
Nc1nnnn1/N=C/c1ccccc1OCc1ccc(Cl)cc1Cl	23	-4	8	29*	2	4	4
COc1ccc(NCc2cc3cc(OC)ccc3[nH]c2=O)cc1	18	7	15	10	-6	-7	.
CC(=O)N1CCN(c2ccc(Nc3ncnc4c3oc3ccccc34)cc2)CC1	6	-2	-2	24*	-66	2	16
O=C(Nc1cccc(Cl)c1)ON=C1c2ccccc2-c2ccccc21	6	3	9	39*	35	-3	5
CC(=O)N1CCc2cc(S(=O)(=O)NCCC(=O)N3CCN(c4ccccn4)CC3)ccc21	13	4	0	32*	26	-4	1
CCOC(=O)C1C(=O)NC(N2CCCCC2)=NC1c1ccccc1 (stereo not given)	16	.	.	.	.	.	.
Cc1ccc(NC(=O)c2ccc(OC(=O)CCN3C(=O)c4ccccc4C3=O)cc2)cc1	15	0	7	20*	20	0	11
O=c1[nH]c2ccccc2cc1-c1noc(-c2cccnc2)n1	19	-23	9	7	-26	23	.
O=C(Nc1ccc2oc(-c3ccccc3)nc2c1)c1ccco1	11	.	.	.	.	.	.
CCNC(=O)NC(=O)C(C)Sc1nc2ccccc2n1CC(C)C (stereo not given)	3	6	10	6	1	-6	.
CCc1c(C)sc(NC(=O)C2CC2c2ccccc2)c1C(N)=O (stereo not given)	38*	-5	4	35*	8	5	17
O=C(/C=C/c1ccccc1F)c1cccc([N+](=O)[O-])c1	4	.	.	.	.	.	.
CCN(CC)C(=O)CSc1nc2c(sc(=S)n2Cc2ccco2)c(=O)n1-c1ccccc1	15	2	7	20*	13	-2	4
Cc1oc(-c2ccccc2)cc1C(=O)Nc1cccc2ccccc12	6	-14	-1	26*	-3	14	25*
O=C(Nc1ccccc1C(=O)NCc1ccc(Cl)cc1)c1ccco1	10	6	12	27*	9	-5	2
O=C(CSc1nnnn1-c1ccc2c(c1)OCCO2)Nc1nc2c(s1)CCCC2	4	-3	13	29*	21	3	9
COc1ccc(-c2nc(-c3ccccc3)c(-c3cccs3)[nH]2)cc1OC	17	-19	2	24*	-27	19	17
Cc1ccc(C(=O)c2c(C)oc3c2C(=O)C(=O)c2ccccc2-3)cc1	3	-10	10	21*	-2	10	14
COc1ccc(Cl)cc1NC(=O)CC(C)=O	18	-4	7	2	7	4	.
C=C(c1cccc2ccccc12)P(=O)(O)O	9	-4	6	29*	-19	4	20*
O=c1[nH]c2ccccc2n1CCCSc1cnc2ccccc2n1	22	-5	12	42*	-14	5	14
CC(=O)c1ccc2c3c(cccc13)C(=O)N(c1c(C)nn(C)c1C)C2=O	15	-14	11	2	-5	14	.
CCN(CC)c1ncnc2ccc(Br)cc12	3	5	3	45*	-1	-5	18
O=C(N1CCOCC1)N1c2ccccc2Sc2ccccc21	20	-10	-2	40*	-39	10	2
O=C(OC(C(=O)NCc1ccc2c(c1)OCO2)c1ccccc1F)c1ccco1 (stereo not given)	3	-7	1	2	6	7	.
SMILES	Measles CPE	NFkB transloc inh	HIV Rev-RRE inh	FAK inh	HUVEC tox IL1B	NFkB transloc pot	FAK inh conf
Oc1ccc(N=Cc2ccc(-c3cccs3)s2)cc1	10	-5	0	43*	2	5	2
O=C(O)CC1(CC(=O)Nc2ccc3ccccc3c2)CCCCC1	3	-6	4	0	-52	6	.
Cc1ccc(S(=O)(=O)N2CCN(C(C)C(=O)Nc3ccccc3-c3ccccc3)CC2)cc1 (stereo not given)	7	.	.	.	.	.	.
O=C(OCC(=O)N1CCCc2ccccc21)c1cccc(S(=O)(=O)N2CCc3ccccc32)c1	23	.	.	.	.	.	.
O=C(COc1ccc(/C=N/NC(=O)c2cc3ccccc3o2)cc1Cl)Nc1ccccc1	1	7	-10	40*	-1	-7	36*
C/C(Cn1nnc2ccccc21)=N\NC(=O)c1cccc(Br)c1	6	.	.	.	.	.	.
O=C1C=C(Nc2ccccc2O)c2ccccc2C1=O	28	-3	12	23*	-13	3	15
Cc1cccc(N2CSC3=C(C#N)C(c4ccc(C)o4)CC(=O)N3C2)c1 (stereo not given)	9	6	8	24*	-9	-6	9
COCCNC(=O)C(=O)NCC1OCCCN1S(=O)(=O)c1cccs1 (stereo not given)	16	.	.	.	.	.	.
Cc1c(O)c(CN2CCCC2)cc2c1oc(=O)c1ccccc12	9	9	5	40*	3	-9	12
COc1ccc(C2OC(=O)CC2C(=O)NC2CCCCCC2)cc1OC (stereo not given)	29	-12	6	21*	3	12	2
O=C1CCCN1CCCNc1ncnc2c1[nH]c1ccc(Cl)cc12	14	-24	12	29*	21	24	4
CCc1ccc(OCC(=O)N/N=C2\CC(=O)c3ccccc32)cc1	9	0	-2	32*	12	0	2
COc1ccc(-c2[nH]ncc2/C=N\NS(=O)(=O)c2ccccc2)cc1OC	13	-9	5	22*	-7	9	15
COc1ccc([N+](=O)[O-])cc1N(CC(=O)NCC1CCCO1)S(C)(=O)=O (stereo not given)	19	.	.	.	.	.	.
O=C([C@H](O)c1ccccc1)N1CCC[C@H]1CO	2	.	.	.	.	.	.
Cc1nn(-c2nnc(NC3CCCCC3)nn2)c(C)c1Br	8	.	.	.	.	.	.
CC(C)(C)NC(=O)NC(=O)COC(=O)c1cccc(S(=O)(=O)N2CCCCC2)c1	21	.	.	.	.	.	.
O=C1Nc2ccc(S(=O)(=O)NCc3ccco3)c3cccc1c23	.	-11	6	19*	-51	11	1
CCCc1cc(C(N)=O)c(NC(=O)c2ccco2)s1	18	5	7	27*	-30	-5	10
COc1ccc2c(CC(=O)OCC(=O)Nc3sc4c(c3C#N)CCC(C)C4)coc2c1 (stereo not given)	8	.	.	.	.	.	.
CC1CC(=O)N(CC(=O)NCc2ccco2)c2ccccc2S1 (stereo not given)	18	.	.	.	.	.	.
c1cncc(CNc2ccc3c(c2)OCO3)c1	7	24	4	2	9	-24	.
O=C(NCC1CCCO1)c1ccc(C(=O)NCC2CCCO2)cc1 (stereo not given)	9	-15	6	-4	-17	15	.
CCOc1ccc(NS(=O)(=O)c2ccc(NC(=O)[C@@H]3CCCC[C@@H]3C(=O)O)cc2)cc1	8	.	.	.	.	.	.
C#CCOc1ccccc1CNc1ccccc1	11	.	.	.	.	.	.
